Among the data in ChEMBL document CHEMBL1158134, “Low-abundance kutznerides from Kutzneria sp. 744” (2006) are MIC and Activity values, retold here.

Experiment [1] has as its system Drechslera. Nature of the experiment: Antimicrobial activity against Drechslera sorokiniana at 27 to 28 degC after 48 hrs in dark. The experiment is classed as functional. In a few lines:
(§1)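 MIC by microtiter bioassay scoring inhibition of spore germination or cell growth. Compounds in MeOH were dried in the wells, then 100 µL of spore or cell suspension (10^4 spores/mL or cells/mL) in appropriate medium was added. The top concentration tested was 230 to 590 µM. Controls were untreated suspension and sterile medium. Growth was scored visually on a 0–3 scale. Run in triplicate, repeated once.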

The test system of experiment [2] is Fusarium culmorum. Description: Antimicrobial activity against Fusarium culmorum at 27 to 28 degC after 72 hrs in dark. Format: functional. The essentials:
as §1

In experiment [3] the test system is Pectobacterium carotovorum. Nature of the experiment: Antimicrobial activity against Erwinia carotovora at 27 to 28 degC after 24 hrs in dark. The experiment is classed as functional. The essentials: as §1
Experiment [4] has as its system Staphylococcus aureus. Nature of the experiment: Antimicrobial activity against Staphylococcus aureus at 37 degC after 24 hrs in dark. The experiment is classed as functional. In a few lines:
as §1

In experiment [5] the test system is Pseudomonas savastanoi pv. savastanoi. Nature of the experiment: Antimicrobial activity against Pseudomonas savastanoi pv. savastanoi up to 590 uM at 27 to 28 degC after 24 hrs in dark. Format: functional, organism-based. In a few lines:
as §1

In experiment [6] the test system is Aspergillus fumigatus. Description: Antimicrobial activity against Aspergillus fumigatus up to 590 uM at 27 to 28 degC after 96 hrs in dark. Format: functional, organism-based. The essentials:
as §1

For experiment [7], the system named is Candida albicans. Description: Antimicrobial activity against Candida albicans up to 590 uM at 37 degC after 24 hrs in dark. The experiment is classed as functional, organism-based. The essentials: as §1

The structures appear in SMILES notation. Values after ≈ are worked out from the molar mass of the structure shown. Active and inactive are the calls of the source. The calls are words filed in the database; no cut-off is given here.

As for `C[C@@H]1[C@H](O)[C@@H](C)/C=C/C=C/C=C/C=C/C=C/C=C/C=C/[C@H](O[C@@H]2O[C@H](C)[C@@H](O)[C@H](N)[C@@H]2O)C[C@@H]2O[C@](O)(C[C@@H](O)C[C@@H](O)[C@H](O)CC[C@@H](O)C[C@@H](O)CC(=O)O[C@H]1C)C[C@H](O)[C@H]2C(=O)O` [AMPHOTERICIN B], the MIC is 4 µM (≈ 3.7 µg/mL) in experiment [1] and 40 µM (≈ 37 µg/mL) in experiment [2].
Take `COC[C@@H]1NC(=O)[C@@H]2CCCNN2C(=O)[C@H](C(C)(C)C)OC(=O)[C@@H](C2(C)CC2)NC(=O)[C@@H]2C[C@@]3(O)c4ccc(Cl)c(Cl)c4N[C@H]3N2C(=O)[C@@H]([C@@H](O)CC(=O)O)NC1=O` [KUTZNERIDE 1]: the minimum inhibitory concentration (MIC) came out at 230 µM (≈ 197 µg/mL) in experiment [1], 60 µM (≈ 51.3 µg/mL) in experiment [3], 210 µM (≈ 179 µg/mL) in experiment [2] and 12 µM (≈ 10.3 µg/mL) in experiment [4]. The outcome in experiment [5], in experiment [6] and in experiment [7] was inactive.
Regarding `COC[C@@H]1NC(=O)[C@@H]2C[C@@H](Cl)CNN2C(=O)[C@H](C(C)(C)C)OC(=O)[C@@H](C2(C)CC2)NC(=O)[C@@H]2C[C@@]3(O)c4ccc(Cl)c(Cl)c4N[C@H]3N2C(=O)[C@@H]([C@@H](O)CC(=O)O)NC1=O` [KUTZNERIDE 2], the MIC was determined as 110 µM (≈ 97.8 µg/mL) in experiment [1], 6 µM (≈ 5.34 µg/mL) in experiment [3], 70 µM (≈ 62.2 µg/mL) in experiment [2] and 6 µM (≈ 5.34 µg/mL) in experiment [4]. Moreover, the result in experiment [5], in experiment [6] and in experiment [7] was inactive.
As to `COC[C@@H]1NC(=O)[C@@H]2CCCNN2C(=O)[C@H](C(C)(C)C)OC(=O)[C@@H](C2(C)CC2)NC(=O)[C@@H]2C[C@@]3(O)c4ccc(Cl)c(Cl)c4N[C@H]3N2C(=O)[C@@H]([C@H](O)CC(=O)O)NC1=O` [KUTZNERIDE 3], the MIC was 260 µM (≈ 222 µg/mL) in experiment [1], 12 µM (≈ 10.3 µg/mL) in experiment [3], 260 µM (≈ 222 µg/mL) in experiment [2] and 9 µM (≈ 7.69 µg/mL) in experiment [4]. Also, the result in experiment [5], in experiment [6] and in experiment [7] was inactive.
For `COC[C@@H]1NC(=O)[C@@H]2CCC=NN2C(=O)[C@H](C(C)(C)C)OC(=O)[C@@H](C2(C)CC2)NC(=O)[C@@H]2C[C@@]3(O)c4ccc(Cl)c(Cl)c4N[C@H]3N2C(=O)[C@@H]([C@H](O)CC(=O)O)NC1=O` [KUTZNERIDE 4], the minimal inhibitory concentration (MIC) was over 590 µM in experiment [1], 120 µM (≈ 102 µg/mL) in experiment [3], over 590 µM in experiment [2] and 140 µM (≈ 119 µg/mL) in experiment [4]. Further, the result in experiment [5], in experiment [6] and in experiment [7] was inactive.
Consider `COC[C@@H]1NC(=O)[C@@H]2CCCNN2C(=O)[C@H](C(C)C)OC(=O)[C@@H](C2(C)CC2)NC(=O)[C@@H]2C[C@@]3(O)c4ccc(Cl)c(Cl)c4N[C@H]3N2C(=O)[C@@H]([C@H](O)CC(=O)O)NC1=O` [KUTZNERIDE 5], for which the MIC in experiment [1] is over 240 µM; in experiment [3] it was 120 µM (≈ 101 µg/mL); in experiment [2], over 240 µM; in experiment [4], 120 µM (≈ 101 µg/mL).
`COC[C@@H]1NC(=O)[C@@H]2C[C@@H](O)C=NN2C(=O)[C@H](C(C)(C)C)OC(=O)[C@@H](C2(C)CC2)NC(=O)[C@@H]2C[C@@]3(O)c4ccc(Cl)c(Cl)c4N[C@H]3N2C(=O)[C@@H]([C@H](O)CC(=O)O)NC1=O` [KUTZNERIDE 6]: the MIC in experiment [1] is over 400 µM; in experiment [3] it was over 230 µM; in experiment [2], over 230 µM; in experiment [4] it was over 230 µM.
Regarding `COC[C@@H]1NC(=O)[C@@H]2CCCNN2C(=O)[C@H](C(C)C)OC(=O)[C@@H](C2(C)CC2)NC(=O)[C@@H]2C[C@@]3(O)c4ccc(Cl)c(Cl)c4N[C@H]3N2C(=O)[C@@H]([C@@H](O)CC(=O)O)NC1=O` [KUTZNERIDE 7], the MIC was over 420 µM in experiment [1], 180 µM (≈ 151 µg/mL) in experiment [3], over 420 µM in experiment [2] and 120 µM (≈ 101 µg/mL) in experiment [4].
`COC[C@@H]1NC(=O)[C@@H]2C[C@@H](Cl)CNN2C(=O)[C@H](C(C)(C)C)OC(=O)[C@@H](C2(C)CC2)NC(=O)[C@@H]2C[C@@]3(O)c4ccc(Cl)c(Cl)c4N[C@H]3N2C(=O)[C@@H]([C@H](O)CC(=O)O)NC1=O` [KUTZNERIDE 8]: the MIC in experiment [1] came out at 230 µM (≈ 205 µg/mL); in experiment [3] it was 6 µM (≈ 5.34 µg/mL); in experiment [2], 110 µM (≈ 97.8 µg/mL); in experiment [4] it was 6 µM (≈ 5.34 µg/mL).
Take `COC[C@@H]1NC(=O)[C@@H]2CCC=NN2C(=O)[C@H](C(C)(C)C)OC(=O)[C@@H](C2(C)CC2)NC(=O)[C@@H]2C[C@@]3(O)c4ccc(Cl)c(Cl)c4N[C@H]3N2C(=O)[C@@H]([C@@H](O)CC(=O)O)NC1=O` [KUTZNERIDE 9]: the minimum inhibitory concentration (MIC) in experiment [1] was over 230 µM; in experiment [3], 230 µM (≈ 196 µg/mL); in experiment [2], over 230 µM; in experiment [4], 60 µM (≈ 51.2 µg/mL).
`CN[C@@H]1[C@H](O[C@H]2[C@H](O[C@H]3[C@H](O)[C@@H](O)[C@H](N=C(N)N)[C@@H](O)[C@@H]3N=C(N)N)O[C@@H](C)[C@]2(O)C=O)O[C@@H](CO)[C@H](O)[C@H]1O` [STREPTOMYCIN] had a minimum inhibitory concentration (MIC) in experiment [4] of 17 µM (≈ 9.89 µg/mL).

As a reminder, the MIC is the lowest concentration that inhibits growth of the organism. A higher MIC goes with a need for much substance.
